TRPC4 act = activators of mouse TRPC4 channel, primary screen, Fluo4 calcium, HEK293 TRPC4beta/mu-opioid cells; actives 0.49% (n = 310,000); B-score at 10 µM; Fluo4 calcium fluorescence; stronger effect = higher value; Short transient receptor potential channel 4 (Mus musculus), Q9QUQ5;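 active = B-score above 5 SD of library B-scores, and initial fluorescence ratio not above library mean plus 5 SD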;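 also: positive B-score marks a calcium rise read as TRPC4 activation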
Target sequence (Q9QUQ5 whole entry, looked up): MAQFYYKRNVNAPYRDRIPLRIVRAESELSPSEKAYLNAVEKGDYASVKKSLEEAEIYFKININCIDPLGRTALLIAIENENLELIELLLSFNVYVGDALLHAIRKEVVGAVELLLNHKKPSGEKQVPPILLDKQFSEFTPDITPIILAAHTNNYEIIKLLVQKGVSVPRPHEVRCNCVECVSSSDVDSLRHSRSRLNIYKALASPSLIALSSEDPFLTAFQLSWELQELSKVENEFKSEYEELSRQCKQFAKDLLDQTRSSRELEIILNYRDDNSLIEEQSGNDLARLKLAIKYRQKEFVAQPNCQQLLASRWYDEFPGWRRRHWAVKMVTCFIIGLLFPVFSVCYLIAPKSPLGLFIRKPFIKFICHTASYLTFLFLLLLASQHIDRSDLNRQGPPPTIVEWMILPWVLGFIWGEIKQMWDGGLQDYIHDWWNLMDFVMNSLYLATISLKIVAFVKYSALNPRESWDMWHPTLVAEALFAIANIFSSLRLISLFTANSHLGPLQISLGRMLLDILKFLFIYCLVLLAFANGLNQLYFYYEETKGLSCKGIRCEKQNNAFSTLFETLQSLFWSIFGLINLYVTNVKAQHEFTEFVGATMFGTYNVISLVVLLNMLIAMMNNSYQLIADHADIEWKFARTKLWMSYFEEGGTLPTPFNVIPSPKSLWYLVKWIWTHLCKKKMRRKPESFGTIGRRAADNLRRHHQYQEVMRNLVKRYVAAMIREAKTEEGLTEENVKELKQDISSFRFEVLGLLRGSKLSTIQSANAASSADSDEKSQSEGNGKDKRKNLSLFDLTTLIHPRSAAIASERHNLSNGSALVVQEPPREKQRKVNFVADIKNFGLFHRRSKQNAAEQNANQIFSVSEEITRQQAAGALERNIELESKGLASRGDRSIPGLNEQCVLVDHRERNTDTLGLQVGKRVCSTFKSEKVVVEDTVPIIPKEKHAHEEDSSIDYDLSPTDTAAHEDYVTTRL
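Technique: kinetic Fluo4 calcium fluorescence; Test system: TRPC4beta and mu-opioid receptor HEK293 stable cells; Measure: B-scored integrated calcium fluorescence ratio; Benchmarks: low control buffer alone, high control maximal DAMGO; Schedule: 45 min room-temperature Fluo4 loading, 110 s read.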
TRPC4 inh = inhibitors of mouse TRPC4 channel, primary screen, Fluo4 calcium, HEK293 TRPC4beta/mu-opioid cells | DAMGO-evoked Fluo4 calcium flux; stronger effect = lower value | B-score at 10 µM | actives 0.39% (n = 300,000);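 active = B-score over 3 SD under the library average, no early fluorescence shift, positive overall ratio signal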
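Signal: kinetic Fluo4 fluorescence imaging of calcium influx. Material: stable TRPC4beta/mu-opioid receptor HEK293 cells. Probe or stimulus: DAMGO in two steps, submaximal then maximal.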
TRPC6 act = mouse TRPC6 channel activators, primary screen, cell-based, HEK293, membrane potential dye; Short transient receptor potential channel 6 (Mus musculus), Q61143; HEK293-TRPC6 membrane potential dye fluorescence; stronger effect = higher value; B-score at 10 µM; actives 0.13% (n = 310,000); AID 2550, 2010;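 active = B-score of the integrated fluorescence ratio above library mean plus 3 SD, and starting fluorescence ratio within library mean plus 5 SD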;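 also: higher score means more depolarization so channel activation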
Platelet DG rel = inhibitors of platelet dense granule secretion, primary screen, cell-based, MLPCN, human platelets | AID 1663, 2009 | actives 0.22% (n = 300,000) | human platelet-rich plasma, SFLLRN dense granule ATP release, luminescence | inhibition, %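 (compounds screened at 7.5 µM in platelet-rich plasma)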;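 active = mean replicate score, as percent of positive control, at or above 50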
TRPC6 inh = mouse TRPC6 channel inhibitors, primary screen, cell-based, HEK293, membrane potential dye | ACh-evoked depolarization; stronger effect = lower value | actives 1.1% (n = 310,000) | AID 2553, 2010 | Short transient receptor potential channel 6 (Mus musculus), Q61143 | B-score at 10 µM;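 active = B-score under library mean minus 3 SD, initial fluorescence not abnormally high, positive integrated signal ratio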;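 also: B-score derived from integrated fluorescence ratio over the kinetic read; more negative B-score means stronger inhibition of depolarization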
TRPC4 PAM = positive allosteric modulators of TRPC4, primary screen, cell-based, mouse TRPC4beta, HEK293 mu-opioid, Fluo-4 calcium; actives 0.42% (n = 310,000); AID 2227, 2009; B-score at 10 µM; DAMGO EC20, Fluo-4 Ca2+ flux; stronger effect = higher value;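 active = B-score of calcium response area above 5 SD of library B-scores, with initial fluorescence ratio within 5 SD of library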
TRPC4 sel inh 2 = mouse TRPC4 off-target activity of TRPC6 inhibitors, second screen; shares compounds with TRPC6 inh; HEK293 TRPC4/MOR, membrane potential dye fluorescence; channel activated by saturating DAMGO dose; inhibition, % at 10 µM; actives 42% (n = 920);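 active = compounds whose fluorescence signal differed from control wells by over 3 SD, either direction, in both duplicate plates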
TRPC4 spec = mouse TRPC4 modulation by TRPC6 hits, confirmation, selectivity assay for TRPC6 inhibitor project, cell-based, HEK293 TRPC4/mu-opioid, membrane potential dye. membrane potential fluorescence. activity change, negative = inhibition, % at 10 µM. shares compounds with TRPC6 inh. actives 61% (n = 920);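 active = rise or fall in signal beyond 3 SD of buffer-only wells in both replicate plates, either sign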;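 also: integrated kinetic ratio of fluorescence range over baseline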
HEK293 MPD ctr 2-1 = nonspecific membrane potential effects, parental HEK293, confirmation, counter-screen for TRPC6 inhibitor project, cell-based, second counter screen. shares compounds with TRPC6 inh. parental HEK293 membrane potential dye fluorescence; maximal acetylcholine challenge after compound addition. signal change vs control, % at 10 µM. actives 31% (n = 920). AID 2779, 2010;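 active = membrane potential signal moving either way by over 3 SD of the maximum-effect control, in both duplicate plates, meaning non-specific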
HEK293 MPD ctr-1 = membrane potential modulation in parental HEK293, confirmation, counter-screen for TRPC6 inhibitor project, cell-based; shares compounds with TRPC6 inh; parental HEK293 membrane potential dye fluorescence; membrane potential signal change, % at 10 µM; actives 60% (n = 920);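 active = membrane potential signal shifting up or down by more than 3 SD of buffer-only wells, on both duplicate plates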
HEK293 MPD ctr-2 = parental HEK293 membrane potential modulation, confirmation, counter-screen for TRPC6 modulator project, cell-based. shares compounds with TRPC6 inh. membrane potential dye fluorescence. membrane potential signal change, % at 10 µM. actives 51% (n = 2,400);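 active = membrane potential signal moves up or down beyond 5 SD from buffer-only wells, on both duplicate plates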
HEK293 MPD ctr 2-2 = second counter-screen for TRPC6 modulators: effect in parental HEK293 cells; membrane potential dye fluorescence; after compound, maximal acetylcholine stimulation; inhibition, % at 10 µM; shares compounds with TRPC6 inh; actives 14% (n = 2,400);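 active = membrane potential signal drops by more than 5 SD from the mean control signal, in both duplicate plates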
TRPC4 ctr mod = TRPC4 modulation by TRPC6 hit compounds, confirmation, selectivity assay for TRPC6 modulator project, cell-based, HEK293 TRPC4/mu-opioid, membrane potential dye, mouse; shares compounds with TRPC6 inh; membrane potential fluorescence; percent change from control (negative = decrease, positive = increase), % at 10 µM; actives 69% (n = 2,400); AID 488927, 2010;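 active = membrane potential signal moved up or down beyond 5 SD of buffer control wells, in both duplicate plates, actives on both sides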
TRPC4 ctr inh 2 = second check of whether TRPC6 modulators also affect mouse TRPC4. shares compounds with TRPC6 inh. HEK293 TRPC4/mu-opioid, membrane potential dye fluorescence; stimulated with maximal-effect DAMGO. inhibition, % at 10 µM. actives 55% (n = 2,400);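 active = drop in membrane potential signal beyond 5 SD of the control wells in both duplicate plates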;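 also: TRPC4 counter screen for TRPC6 hits run under conditions tuned for TRPC6 not TRPC4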
TRPC6 inh conf = mouse TRPC6 channel inhibitors, confirmation, HEK293 cells, membrane potential dye, duplicate. actives 43% (n = 3,300). inhibition, % at 10 µM. shares compounds with TRPC6 inh. ACh-evoked depolarization;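 active = fluorescence ratio falls more than 5 SD below the full-stimulation control mean, in both duplicate runs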;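 also: integrated fluorescence ratio of peak minus minimum over baseline after agonist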
TRPC6 act conf = mouse TRPC6 channel activators, confirmation, HEK293 cells, membrane potential dye, duplicate; HEK293-TRPC6 membrane potential dye fluorescence, FDSS; activation, % at 10 µM; shares compounds with TRPC6 inh; AID 488961, 2010; actives 11% (n = 2,800);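 active = ratio signal rise beyond 5 SD above unstimulated control wells' mean, seen in both duplicate runs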
Large screens that a line does not name were inactive (follow-up assays come after a bar, where shown). Shown are actives, neighbours in structure and some others; about 2.5% of the full set was active somewhere.

CCN1CCN(c2cc(C)c3cc(NC(=O)c4ccncc4)ccc3n2)CC1	TRPC6 inh -5.5 | HEK293 MPD ctr-2 -100% | HEK293 MPD ctr 2-2 inactive | TRPC4 ctr mod inactive | TRPC4 ctr inh 2 inactive | TRPC6 inh conf inactive | TRPC6 act conf inactive
CCOC(=O)Nc1ccc2c(c1)N(C(=O)OC)c1ccccc1CC2	none
Cc1ccc(OCC(COCc2ccccc2)NC(C)C)cc1 (stereo unspecified)	TRPC4 inh -6, TRPC6 inh -9.3 | TRPC4 sel inh 2 42% | TRPC4 spec 38% | HEK293 MPD ctr 2-1 inactive | HEK293 MPD ctr-1 14% | TRPC6 inh conf 101%
C=CCOc1c(Cl)cc(C(=S)N2CCCC2)cc1OCC	none
CCN1CCCC1CNC(=O)c1[nH]c2ccc(OC)cc2c1C (stereo unspecified)	none
Cc1ccc2c(c1)N(CC(=O)NCCCN1CC(C)CC(C)C1)C(=O)c1cccnc1O2 (stereo unspecified)	none
CC1=Nc2ccccc2/C1=C/c1sc(=S)n(-c2cccc(C(=O)O)c2)c1O	TRPC4 act 44, TRPC6 act 56, TRPC4 PAM 11 | HEK293 MPD ctr-2 active | HEK293 MPD ctr 2-2 inactive | TRPC4 ctr mod 212% | TRPC4 ctr inh 2 inactive | TRPC6 inh conf inactive | TRPC6 act conf 314%
CCOC(=O)c1c(NC(C)=O)sc2c1CCN(Cc1ccccc1)C2	TRPC6 inh -5.33 | HEK293 MPD ctr-2 -197.5% | HEK293 MPD ctr 2-2 inactive | TRPC4 ctr mod -33.5% | TRPC4 ctr inh 2 39.0% | TRPC6 inh conf inactive | TRPC6 act conf inactive
CCOC(=O)COc1c(OC)cc(Cl)cc1C1NC(=O)NC(C)=C1C(C)=O (stereo unspecified)	none
CCCCCC(=O)NC(=S)Nc1ccc2oc(=O)ccc2c1	TRPC6 inh -6.37 | HEK293 MPD ctr-2 inactive | HEK293 MPD ctr 2-2 inactive | TRPC4 ctr mod -14.0% | TRPC4 ctr inh 2 inactive | TRPC6 inh conf inactive | TRPC6 act conf inactive
CN(C)CCOc1nc(-c2ccccc2)nc2c1oc1ccccc12	TRPC4 act 45, TRPC6 inh -8.9 | TRPC4 sel inh 2 62% | TRPC4 spec inactive | HEK293 MPD ctr 2-1 inactive | HEK293 MPD ctr-1 inactive | TRPC6 inh conf inactive | TRPC6 act conf inactive
CCOC(=O)c1cnc2ccc(OCC)cc2c1N1CCN(C)CC1	TRPC6 inh -5.5 | HEK293 MPD ctr-2 -110% | HEK293 MPD ctr 2-2 inactive | TRPC4 ctr mod -18% | TRPC4 ctr inh 2 43% | TRPC6 inh conf inactive | TRPC6 act conf inactive
Cc1c(-n2c(SCC(=O)NC(C)C)nc3ccccc3c2=O)c(=O)n(-c2ccccc2)n1C	none
Cn1c2c(c(=O)n(C)c1=O)C(C(F)(F)F)(C(F)(F)F)N=C(c1ccc(Cl)cc1)N2	TRPC6 inh -7.92 | TRPC4 sel inh 2 75.5% | TRPC4 spec 20.1% | HEK293 MPD ctr 2-1 inactive | HEK293 MPD ctr-1 10.6% | TRPC6 inh conf 101.5% | TRPC6 act conf inactive
O=C(NCCc1ccc(F)cc1)Nc1ccc([N+](=O)[O-])cc1	none (no result: Platelet DG rel)
CN(C)S(=O)(=O)c1ccc(Cl)c(C(=O)Nc2ccc(S(=O)(=O)N3CCOCC3)cc2)c1	none
C/C(=N\Nc1nc2ccccc2[nH]1)c1ccc(N2CCOCC2)cc1	TRPC6 inh -5.8 | HEK293 MPD ctr-2 inactive | HEK293 MPD ctr 2-2 inactive | TRPC4 ctr mod -14% | TRPC4 ctr inh 2 inactive | TRPC6 inh conf inactive | TRPC6 act conf inactive
Cc1cc(=O)n2c3ccccc3n(CC(O)CN3CCCCC3)c2c1C#N (stereo unspecified)	TRPC6 inh -8.3 | TRPC4 sel inh 2 50% | TRPC4 spec -21% | HEK293 MPD ctr 2-1 inactive | HEK293 MPD ctr-1 -365% | TRPC6 inh conf 63% | TRPC6 act conf inactive
CCn1cc(Br)c(C(=O)NCc2ccco2)n1	TRPC6 inh -5.8 | HEK293 MPD ctr-2 inactive | HEK293 MPD ctr 2-2 inactive | TRPC4 ctr mod inactive | TRPC4 ctr inh 2 inactive | TRPC6 inh conf inactive | TRPC6 act conf inactive
N=c1c(C(=O)NC2CCCCC2)cc2c(=O)n3ccccc3nc2n1Cc1cccnc1	TRPC6 inh -5.49 | HEK293 MPD ctr-2 -84.5% | HEK293 MPD ctr 2-2 inactive | TRPC4 ctr mod -23.5% | TRPC4 ctr inh 2 30.5% | TRPC6 inh conf 36.5% | TRPC6 act conf inactive
Cc1ccc(OC(C)C(=O)Nc2ccc(S(=O)(=O)Nc3nccs3)cc2)cc1 (stereo unspecified)	none
O=[N+]([O-])c1cc(/C=N/O)ccc1N1CCCC1	none
COc1ccccc1NC(=O)CNC(=O)c1ccc(Br)o1	none

Screens from PubChem.
